ChEMBL document CHEMBL1641555, “Asymmetric synthesis of phenanthroindolizidine alkaloids with hydroxyl group at the C14 position and evaluation of their antitumor activities” (Bioorg Med Chem Lett, 2011)

Experiments:
[1] = system: A549; experiment: Cytotoxicity against human A549 cells after 96 hrs by WST-8 assay; type: functional, cell-based; conditions: A549, 96 h
Procedure, shortened: (§1)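 KB, A549 and HT-29 cells in exponential growth were seeded at 10³ cells/well. Serially diluted compounds were added the following day and incubated for 96 h. WST-8 reagent was then added for 1 h at 37 °C, and viability was read as absorbance at 450 nm.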

[2] = system: KB; experiment: Cytotoxicity against human KB cells after 96 hrs by WST-8 assay; type: functional, cell-based; procedure, shortened: as §1
[3] = system: HT-29; experiment: Cytotoxicity against human HT-29 cells after 96 hrs by WST-8 assay; type: functional, cell-based; conditions: HT-29, 96 h; procedure, shortened: as §1
[4] = system: Mus musculus; experiment: Toxicity in mouse Meth-A cells xenografted BALB/c mouse assessed as mortality at 50 mg/kg, iv; type: organism-based; parameters: dose 50 mg/kg, route intravenous; conditions: in vivo
Procedure, shortened: (§2)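 Meth A sarcoma cells, 2.5 × 10⁵ per mouse, inoculated sc into 7-week-old male BALB/c mice, 5 per group. Samples given iv on days 1, 5 and 9. Animals followed to day 21 after tumor inoculation, when tumors were weighed.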

[5] = Antitumor activity against mouse Meth-A cells xenografted in BALB/c mouse assessed as tumor growth inhibition at 50 mg/kg, iv administered on day 1, 5, and 9 measured after 21 days relative to control; type: functional
Procedure, shortened: (§3)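 Meth A sarcoma cells, 2.5 × 10⁵ per mouse, implanted sc in 7-wk-old male BALB/c mice, 5 per group. Compound given iv on days 1, 5 and 9. Tumors excised and weighed on day 21 after inoculation. Inhibition rate (%) = [1 − (mean tumor weight treated)/(mean tumor weight control)] × 100.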

[6] = Antitumor activity against mouse Meth-A cells xenografted in BALB/c mouse assessed as tumor growth inhibition at 25 mg/kg, iv administered on day 1, 5, and 9 measured after 21 days relative to control; type: functional; procedure, shortened: as §3
[7] = system: Mus musculus; experiment: Toxicity in mouse Meth-A cells xenografted BALB/c mouse assessed as mortality at 25 mg/kg, iv; type: organism-based; parameters: dose 25 mg/kg, route intravenous; conditions: in vivo; procedure, shortened: as §2
[8] = system: Mus musculus; experiment: Toxicity in mouse Meth-A cells xenografted BALB/c mouse assessed as mortality at 100 mg/kg, iv; type: organism-based; parameters: dose 100 mg/kg, route intravenous; conditions: in vivo; procedure, shortened: as §2

Question: Which IC50 [1] does the source give for `COc1cc2c3c(c4cc(O)ccc4c2cc1OC)[C@H](O)[C@@H]1CCCN1C3` here?
Answer: 4.7 nM

Question: What about the IC50 [2] of the same compound?
Answer: 43.8 nM

Question: What about the IC50 [3] of the same compound?
Answer: 6.8 nM

Question: What does the source list for `COc1cc2c3c(c4cccc(O)c4c2cc1OC)[C@H](O)[C@@H]1CCCN1C3`?
Answer: IC50 [1]: 3.3 nM; IC50 [2]: 1.4 nM; IC50 [3]: 82.1 nM

Question: Which results are given for `COc1cc2c3c(c4ccc(O)cc4c2cc1OC)[C@@H](O)[C@H]1CCCN1C3`?
Answer: IC50 [1]: 10.9 nM; Activity [4]: Non-toxic; IC50 [2]: 3 nM; inhibition in vivo at 50 mg/kg [5]: 12.5%; inhibition in vivo at 25 mg/kg [6]: 7.2%; IC50 [3]: 12.5 nM; Activity [7]: Non-toxic

Question: For `COc1ccc2c3c(c4cc(OC)c(OC)cc4c2c1)CN1CCC[C@H]1[C@H]3O`, which IC50 [1] is on record?
Answer: 0.3 nM

Question: What about the Activity [4] of the same compound?
Answer: Non-toxic

Question: And the IC50 [2]?
Answer: 4.2 nM

Question: And the inhibition in vivo at 25 mg/kg [6]?
Answer: 4.3%

Question: What about the IC50 [3] of the same compound?
Answer: 2.1 nM

Question: With `COc1ccc2c3c(c4cc(OC)c(OC)cc4c2c1)CN1CCC[C@@H]1[C@@H]3O` as the compound, how does the IC50 [1] read?
Answer: 15.5 nM

Question: And the IC50 [2]?
Answer: 47.4 nM

Question: And the IC50 [3]?
Answer: 20.8 nM

Question: What does the source list for `COc1cc2c3c(c4ccccc4c2cc1OC)[C@H](O)[C@@H]1CCCN1C3`?
Answer: IC50 [1]: 7.4 nM; IC50 [2]: 17.5 nM; IC50 [3]: 10.6 nM

Question: Which results are given for `COc1cc2c3c(c4ccccc4c2cc1OC)[C@@H](O)[C@H]1CCCN1C3`?
Answer: IC50 [1]: 604 nM; IC50 [2]: 2030 nM; IC50 [3]: 584 nM

Question: For `CCc1ccc2c3c(c4cc(OC)c(OC)cc4c2c1)CN1CCC[C@H]1[C@H]3O`, which IC50 [1] is on record?
Answer: 559 nM

Question: And the IC50 [2]?
Answer: 180 nM

Question: And the IC50 [3]?
Answer: 135 nM

Question: For `CCc1ccc2c3c(c4cc(OC)c(OC)cc4c2c1)CN1CCC[C@@H]1[C@@H]3O`, which IC50 [1] is on record?
Answer: 268 nM

Question: What about the IC50 [2] of the same compound?
Answer: 1590 nM

Question: And the IC50 [3]?
Answer: 320 nM

Question: Which IC50 [1] does the source give for `COc1cc2c3c(c4ccc(F)cc4c2cc1OC)[C@H](O)[C@@H]1CCCN1C3` here?
Answer: 11.2 nM

Question: And the IC50 [2]?
Answer: 49 nM

Question: What about the IC50 [3] of the same compound?
Answer: 19.6 nM

Question: For `COc1cc2c3c(c4ccc(F)cc4c2cc1OC)[C@@H](O)[C@H]1CCCN1C3`, which IC50 [1] is on record?
Answer: 92.8 nM

Question: What about the IC50 [2] of the same compound?
Answer: 653 nM

Question: And the IC50 [3]?
Answer: 106 nM

Question: For `COc1cc2c3c(c4ccc(OC(C)=O)cc4c2cc1OC)[C@H](O)[C@@H]1CCCN1C3`, which IC50 [1] is on record?
Answer: 1.5 nM

Question: What about the IC50 [2] of the same compound?
Answer: 1.7 nM

Question: What about the inhibition in vivo at 50 mg/kg [5] of the same compound?
Answer: 39.3%

Question: What about the inhibition in vivo at 25 mg/kg [6] of the same compound?
Answer: 54.9%

Question: And the IC50 [3]?
Answer: 0.2 nM

Question: And the Activity [7]?
Answer: Non-toxic

Question: For `Oc1ccc2c3c(c4ccccc4c2c1)CN1CCC[C@H]1[C@H]3O`, which IC50 [1] is on record?
Answer: 354 nM

Question: What about the IC50 [2] of the same compound?
Answer: 1960 nM

Question: And the IC50 [3]?
Answer: 458 nM

Question: With `Oc1ccc2c3c(c4cc5c(cc4c2c1)OCO5)CN1CCC[C@H]1[C@H]3O` as the compound, how does the IC50 [1] read?
Answer: 54.4 nM

Question: What about the IC50 [2] of the same compound?
Answer: 25.5 nM

Question: What about the IC50 [3] of the same compound?
Answer: 134 nM

Question: For `CC1(C)Oc2cc3c4c(c5ccc(O)cc5c3cc2O1)[C@H](O)[C@@H]1CCCN1C4`, which IC50 [1] is on record?
Answer: 928 nM

Question: And the IC50 [2]?
Answer: 742 nM

Question: What about the IC50 [3] of the same compound?
Answer: 488 nM

Question: What does the source list for `CCOc1cc2c3c(c4ccc(O)cc4c2cc1OCC)[C@H](O)[C@@H]1CCCN1C3`?
Answer: IC50 [1]: 0.7 nM; Activity [4]: Non-toxic; IC50 [2]: 10.9 nM; inhibition in vivo at 50 mg/kg [5]: -10.6%; inhibition in vivo at 25 mg/kg [6]: -3.1%; IC50 [3]: 1.2 nM; Activity [7]: Non-toxic

Question: What does the source list for `COc1cc2c(CBr)cc3ccc(OCc4ccccc4)cc3c2cc1OC`?
Answer: Activity [8]: Non-toxic; Activity [4]: Non-toxic

Question: With `COc1cc2c3c(c4ccc(O)cc4c2cc1OC)[C@H](O)[C@@H]1CCCN1C3` [TYLOPHORIDICINE E] as the compound, how does the IC50 [1] read?
Answer: 0.5 nM

Question: What about the Activity [4] of the same compound?
Answer: Toxic

Question: And the IC50 [2]?
Answer: 5.2 nM

Question: What about the inhibition in vivo at 25 mg/kg [6] of the same compound?
Answer: 30.6%

Question: And the IC50 [3]?
Answer: 1.6 nM

Question: What about the Activity [7] of the same compound?
Answer: Non-toxic
